RAM inhibit – blocks the yeast RAM network | S. cerevisiae dse1pr::URA3 reporter, 5-FOA growth OD615, 2 d; analog-sensitive cbk1-as2 kinase mutant strain | inhibition, % at 50 µM | 190,000 compounds, 1.8% hits;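 active = inhibition above a set limit, 3 SD over mean compound inhibition, cut at about 8.4% in these data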;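 note: inhibition rescues growth on 5-FOA so higher OD means more RAM inhibition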
Yeast growth inh – chemicals that inhibit yeast BB579 growth in restrictive medium (lifespan-shortening candidates); S. cerevisiae BB579 growth, OD615, 48 h; 140,000 compounds, 0.51% hits; inhibition, % at 10 µM;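 active = inhibition above a set limit, 3 SD over the mean compound inhibition, cut at about 44% in these data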
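Assay system – yeast BB579 (DeaD) · Dosing – single compound dose of 10 µM, 0.25% DMSO final · Detection – OD615 turbidity measurement · Buffer or medium – CSMM-D restrictive synthetic medium containing dextrose (glucose) · Benchmarks – positive control amphotericin B 10 µg/mL · Incubation – 48 h exposure, 30 °C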
Yeast lifespan up – yeast lifespan extension; S. cerevisiae growth with nicotinamide, OD615; deaD strain in restrictive glucose medium; inhibition of the nicotinamide effect, % at 10 µM; 130,000 compounds, 0.68% hits;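 active = inhibition above a set limit, placed 3 SD over the median of all compounds, cut at about 26% in these data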
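Assay system: DeaD-strain S. cerevisiae. Medium: CSMM-D glucose medium, restrictive. Reagent: nicotinamide, 1.5 mM, co-present with compound. Compound: 10 µM single point, 0.25% DMSO. Schedule: culture preincubation 4 h, compound exposure 48 h, both 30 °C. Detection: absorbance at 615 nm.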
Phagocytosis inh – blocks phagocytosis by macrophages. 110,000 compounds, 0.07% hits. inhibition, % at 5 µM. J774A.1 macrophage IgG-bead phagocytosis, imaging;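 active = inhibition above the mean of the plate negative controls plus 5 SD, cut at about 13% in these data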;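 note: phagocytic index as fraction of beads internalized from green versus red external bead signal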
Numbers stand for hits; . = inactive; / = not tested or not shown; [ ] = dose if it differs, or a comment. Hits are enriched below; roughly 2.7% of the tested compounds scored in any of these assays.

SMILES	RAM inhibit	Yeast growth inh	Yeast lifespan up	Phagocytosis inh
Cc1ccc(/C=N/NC(=O)NC2CCCCC2)o1	.	/	/	/
O=C(CCSc1ccccc1Cl)Nc1cccc([N+](=O)[O-])c1	8.9	.	.	.
C=CCN1C(=O)C2(NNc3ccccc3O2)c2ccccc21 (configuration not stated)	.	.	.	.
C#CCn1c(=NC(=O)c2cc(Cl)sc2Cl)sc2cc(S(N)(=O)=O)ccc21	.	.	.	.
Cc1ccc(O)c(-c2cc(-c3ccccc3C)[nH]n2)c1	.	99	.	.
C=CCN(c1cccc(C(F)(F)F)c1)S(=O)(=O)c1cccc(C(=O)OCC(=O)NC(N)=O)c1	9.1	.	.	.
N#CC(C#N)=Cc1cccn1-c1ccc(S(N)(=O)=O)cc1	.	/	/	/
CCc1cccc(CC)c1NC(=O)COC(=O)c1cccc(-c2ccc(OC(C)=O)cc2)c1	.	.	.	.
Cc1ccc(-c2ccc(C(=O)Nc3cccc(F)c3)o2)c2ccccc12	.	.	.	/
COC(=O)c1c(O)c2ccccc2[nH]c1=O	.	.	40.9	.
CCNC(=S)N1CCc2cc(OC)c(OC)cc2C1COc1ccc(F)cc1 (configuration not stated)	.	/	/	/
CN(Cc1cccc2ccccc12)C(=O)c1cc(COc2c(F)cccc2F)on1	.	/	/	/
CCOc1ccc(NC(=S)Nc2ccc(Br)cc2Cl)cc1	.	/	/	/
c1ccc(-c2nc3c(ccc4ccccc43)[nH]2)nc1	.	72	/	/
Cc1cc(C)c2nc(NNC(=O)c3cc(=O)c4ccccc4o3)sc2c1	9.5	/	/	/
CCc1ccc(C(=O)COC(=O)c2cc([N+](=O)[O-])ccc2NCCO)cc1	10	.	.	.
c1ccc(-c2nc3nonc3nc2-c2ccccc2)cc1	.	70.2	.	.
CCOCCCNC(=O)c1ccc(Br)cc1	.	47	.	/
O=C(NCc1cccnc1)NC1CC(=O)N(c2ccc3c(c2)OCCO3)C1 (configuration not stated)	.	/	/	/
COc1ccc(NC(=O)c2ccc(-c3ccc(C)c4ccccc34)o2)cc1	.	.	.	/
CC(C)c1noc2ncc(C(=O)c3cc(Cl)cc(Cl)c3O)cc12	.	.	64	/
CCCC(=O)Nc1ccc(C(=O)Nc2ccc([N+](=O)[O-])cc2OC)cc1	.	/	/	/
CCCOC(=O)c1ccc(Oc2c(-c3ccc(OC)cc3O)n[nH]c2C)cc1	10	.	.	/
O=C(CN(c1ccccc1F)S(=O)(=O)c1ccccc1)NC1CCCCCC1	11	.	.	.
CC(=O)c1nc(N2C(=O)CC(Cc3ccccc3)C2=O)sc1C (configuration not stated)	.	.	.	.
SMILES	RAM inhibit	Yeast growth inh	Yeast lifespan up	Phagocytosis inh
O=C(N/N=C/c1cccc([N+](=O)[O-])c1)c1ccc(CN2CCOCC2)cc1	.	.	.	.
O=c1c(C(c2ccccc2)c2c(O)sc3ccccc3c2=O)c(O)sc2ccccc12	/	.	26	.
Cc1ccc(-c2cnc(NC(=O)c3cccc(Br)c3)s2)c(C)c1	.	.	.	.
CCOc1ccc(/C=C/[N+](=O)[O-])c2ccccc12	.	56	.	/
N#Cc1cc2c(nc1SCc1ccc(Cl)cc1)CCCC2	8.7	.	/	/
CCN(CC)S(=O)(=O)c1cc(NS(=O)(=O)c2cccc(Cl)c2Cl)ccc1C	10.1	.	.	.
CC/C(=N\OC(=O)c1ccc(OC(C)C)cc1)c1ccc(C)cc1	.	.	.	.
Cc1ccccc1N1C(=O)N(c2cccc(C(F)(F)F)c2)C2CS(=O)(=O)CC21 (configuration not stated)	.	.	.	.
CC(=O)Nc1ccc(-c2nnc(SCc3c(C)cc(C)cc3C)n2C)cc1	8.5	.	.	/
CCc1ccccc1NC(=S)N(Cc1ccco1)C(C)c1cccs1 (configuration not stated)	.	/	/	/
CNC(=O)COC(=O)c1cc(=O)[nH]c2ccccc12	.	.	54	/
CSc1ccc(C(=S)N2CCN(Cc3ccccc3)CC2)cc1	.	.	31	.
Cc1c(Cl)cccc1N=Cc1ccc([N+](=O)[O-])s1	.	57.1	.	/
CC(C(=O)NCC1CCCO1)n1cc([N+](=O)[O-])cn1 (configuration not stated)	.	/	/	/
CCOC(=O)c1c(NC(=O)C2C3CCC(O3)C2C(=O)O)sc2c1CCC(CC)C2 (configuration not stated)	.	/	/	/
FC(F)(F)c1ccc(Cl)c(N/N=C/c2ccc(N3CCOCC3)s2)c1	.	.	.	/
CCOC(=O)c1c(NC(=O)C2C3C=CC(C3)C2C(=O)O)sc2c1CCC(CC)C2 (configuration not stated)	.	.	42	.
COc1ccccc1NC(=O)COC(=O)C12CC3CC(CC(Cl)(C3)C1)C2	11	/	/	/
Cc1ccc(SCCNC(=O)/C=C/c2cccc([N+](=O)[O-])c2)cc1	9.7	.	.	/
CC(C)NC(=O)CC(c1ccccc1)c1cc(Br)ccc1O (configuration not stated)	.	.	.	.
C/C(N)=C(/C#N)C(=O)CSc1nc2scc(-c3ccccc3)c2c(=O)n1C	9.6	/	/	/
CC1(C)CC(=O)c2c(O)cc(OCc3ccc(Br)cc3)cc2O1	8.7	.	.	.
CC(C)NC(=O)CN1CCN(Cc2nc(C(c3ccccc3)c3ccccc3)no2)CC1	.	/	/	/
COc1ccc(C2C3=C(CCCC3=O)Nc3nc(SCc4ccccc4)nn32)cc1OC (configuration not stated)	.	.	.	.
CCc1cc(C(=O)c2ccc(C)cc2)c(NC(=O)CCl)s1	9.2	.	.	.
SMILES	RAM inhibit	Yeast growth inh	Yeast lifespan up	Phagocytosis inh
CCOC(=O)c1cnc(SC)nc1Oc1cccc(NC(=O)c2cccc(Cl)c2Cl)c1	9.4	.	.	.
CCOC(=O)Cn1cc(/C=C/[N+](=O)[O-])c2ccccc21	.	/	/	/
CCCCCSc1nc(O)cc(=O)[nH]1	.	.	58	.
CCC(=Nc1ccc(Cc2ccncc2)cc1)c1c(O)n(C)c(=O)n(C)c1=O	.	.	27.3	.
O=C(CSc1nnc(-c2ccco2)c(-c2ccco2)n1)c1ccccc1	10	/	/	/
CC(=O)c1c(Nc2ccc3c(c2)OCCO3)oc(C)cc1=O	.	.	27	.
COc1ccc(NC(=O)NNC(=O)c2ccccc2-n2cccc2)cc1OC	.	/	/	/
Oc1ccc2ccccc2c1C=Nc1ccccc1-c1nc2ccccc2[nH]1	.	.	39	.
CC(=O)c1c(C)[nH]c(C(=O)COC(=O)CCSc2ccccc2)c1C	.	.	.	.
CCn1ncc(Br)c1C(=O)Nc1ccccc1OC	.	/	/	/
CCOC1OC(=O)C(Cl)=C1Nc1cc(C)ccc1C (configuration not stated)	.	/	/	/
COC(=O)CN1C(=S)N(c2ccc(OC)cc2)C(=O)/C1=C/c1ccc(N2CCOCC2)cc1	.	/	/	/
NNC(=O)c1cccc(COc2ccc3c(c2)CCC3)c1	.	51	.	.
COc1cccc(-c2cc(C(=O)N3CC4(C)CC3CC(C)(C)C4)no2)c1 (configuration not stated)	10	.	.	.
COc1ccc(O)c(C(=O)c2cc(C#N)c(=O)n(CC3CCCO3)c2)c1 (configuration not stated)	.	.	113	.
